Results taken from ChEMBL document CHEMBL1125679, “Novel caffeic acid derivatives: extremely potent inhibitors of 12-lipoxygenase” (J Med Chem, 1991).

Legend:
[1] = molecular target: T1, Polyunsaturated fatty acid lipoxygenase ALOX15B (Rattus norvegicus, UniProt Q8K4F2); test: Inhibitory activity against 15-lipoxygenase in rat polymorphonuclear leukocytes; format: cell-based
T1 sequence (Q8K4F2 whole entry): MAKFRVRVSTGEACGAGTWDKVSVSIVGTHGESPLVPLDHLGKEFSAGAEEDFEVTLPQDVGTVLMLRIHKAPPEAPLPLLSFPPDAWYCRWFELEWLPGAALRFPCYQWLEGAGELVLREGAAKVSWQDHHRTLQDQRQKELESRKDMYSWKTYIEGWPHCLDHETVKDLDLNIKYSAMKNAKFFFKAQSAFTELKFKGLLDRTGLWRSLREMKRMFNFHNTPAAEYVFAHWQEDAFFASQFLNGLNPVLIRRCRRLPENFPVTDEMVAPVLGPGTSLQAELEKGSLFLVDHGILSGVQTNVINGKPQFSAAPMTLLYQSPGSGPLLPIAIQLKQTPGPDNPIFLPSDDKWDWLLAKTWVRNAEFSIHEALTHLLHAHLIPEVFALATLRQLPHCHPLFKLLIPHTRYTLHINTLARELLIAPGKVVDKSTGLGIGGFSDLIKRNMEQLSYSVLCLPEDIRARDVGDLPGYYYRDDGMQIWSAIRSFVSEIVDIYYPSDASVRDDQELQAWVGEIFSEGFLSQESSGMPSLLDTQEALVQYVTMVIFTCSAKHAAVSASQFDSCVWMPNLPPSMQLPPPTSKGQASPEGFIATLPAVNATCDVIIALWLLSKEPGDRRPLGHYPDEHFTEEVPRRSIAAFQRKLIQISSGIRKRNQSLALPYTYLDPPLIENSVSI
Summary of the method: (§1)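 Heparinized rat blood; PMNLs isolated by Ficoll/Hypaque gradient and hypotonic hemolysis, washed thrice in Hanks' solution, resuspended at 2 × 10^7 cells/mL in 1/15 M phosphate buffer pH 8.2 (>94% neutrophils, <1% platelets). Cells sonicated at 4 °C, given 1 mM CaCl2, incubated with [14C]arachidonic acid (0.2 µCi) 20 min at 37 °C; stopped by HCl acidification to pH 3.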

12-lipoxygenase = 12-lipoxygenase (Rattus norvegicus, UniProt F1LQ70); test: Inhibitory activity against 12-lipoxygenase in rat platelet rich plasma; format: cell-free
Chain of 12-lipoxygenase (F1LQ70 whole entry, looked up): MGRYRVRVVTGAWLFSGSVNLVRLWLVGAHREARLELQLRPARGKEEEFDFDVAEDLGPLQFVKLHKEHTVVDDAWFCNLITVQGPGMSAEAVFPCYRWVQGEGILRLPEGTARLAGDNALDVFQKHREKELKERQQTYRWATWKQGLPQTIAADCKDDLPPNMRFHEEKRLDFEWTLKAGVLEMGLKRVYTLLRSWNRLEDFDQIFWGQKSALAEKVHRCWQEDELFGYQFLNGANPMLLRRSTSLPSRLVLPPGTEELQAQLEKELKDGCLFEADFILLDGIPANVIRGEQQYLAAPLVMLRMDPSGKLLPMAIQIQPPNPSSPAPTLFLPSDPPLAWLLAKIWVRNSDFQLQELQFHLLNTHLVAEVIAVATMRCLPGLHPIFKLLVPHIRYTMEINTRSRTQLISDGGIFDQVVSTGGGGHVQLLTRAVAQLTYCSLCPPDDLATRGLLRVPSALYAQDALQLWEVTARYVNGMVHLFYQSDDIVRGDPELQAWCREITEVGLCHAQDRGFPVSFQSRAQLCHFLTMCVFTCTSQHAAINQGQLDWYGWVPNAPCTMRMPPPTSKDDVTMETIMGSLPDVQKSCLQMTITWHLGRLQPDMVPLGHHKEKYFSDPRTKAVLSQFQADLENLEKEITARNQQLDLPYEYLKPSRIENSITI

[2] = molecular target: T2, Polyunsaturated fatty acid 5-lipoxygenase (Rattus norvegicus, UniProt P12527); test: Inhibitory activity against 5-lipoxygenase in rat polymorphonuclear leukocytes; format: cell-based; summary of the method: as §1
T2 sequence (P12527 whole entry): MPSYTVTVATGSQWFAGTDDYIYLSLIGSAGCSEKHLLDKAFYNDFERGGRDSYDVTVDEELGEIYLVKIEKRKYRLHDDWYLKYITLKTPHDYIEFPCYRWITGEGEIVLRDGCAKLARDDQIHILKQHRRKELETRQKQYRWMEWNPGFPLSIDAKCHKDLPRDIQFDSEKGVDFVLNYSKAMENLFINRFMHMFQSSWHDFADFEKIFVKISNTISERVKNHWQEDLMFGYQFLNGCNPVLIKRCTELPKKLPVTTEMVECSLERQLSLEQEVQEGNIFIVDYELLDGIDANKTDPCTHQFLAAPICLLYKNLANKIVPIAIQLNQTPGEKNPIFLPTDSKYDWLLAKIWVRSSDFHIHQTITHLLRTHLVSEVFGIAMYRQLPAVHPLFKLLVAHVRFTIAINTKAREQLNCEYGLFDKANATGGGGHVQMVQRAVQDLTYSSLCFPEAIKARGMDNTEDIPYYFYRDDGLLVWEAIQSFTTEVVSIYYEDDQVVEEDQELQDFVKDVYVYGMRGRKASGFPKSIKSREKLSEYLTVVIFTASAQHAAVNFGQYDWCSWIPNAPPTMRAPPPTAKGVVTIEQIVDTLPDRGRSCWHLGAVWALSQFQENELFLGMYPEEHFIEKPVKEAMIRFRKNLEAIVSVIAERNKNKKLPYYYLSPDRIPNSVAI

Work on `N#C/C(=C\c1ccc(O)c(O)c1)C(=O)OCCCc1ccccc1` yielded an IC50 [1] of 1.4 µM, an IC50 (12-lipoxygenase) of 0.053 µM and an IC50 [2] of 0.16 µM.
`N#C/C(=C\c1ccc(O)c(O)c1)C(=O)OCCCCCCCCn1ccnc1` was tested, and the IC50 [1] was > 10 µM, the IC50 (12-lipoxygenase) was 0.18 µM and the IC50 [2] was > 10 µM.
In the case of `N#C/C(=C\c1ccc(O)c(O)c1)C(=O)OCCCc1cccnc1`, the IC50 [1] is reported as 3.93 µM, the IC50 (12-lipoxygenase) is reported as 0.47 µM and the IC50 [2] is reported as > 10 µM.
Work on `N#C/C(=C\c1ccc(O)c(O)c1)C(=O)OCCc1cccs1` yielded an IC50 [1] of 0.5 µM, an IC50 (12-lipoxygenase) of 0.013 µM and an IC50 [2] of 0.09 µM.
Work on `N#C/C(=C\c1ccc(O)c(O)c1)C(=O)OC/C=C/c1ccccc1` yielded an IC50 [1] of 3.33 µM, an IC50 (12-lipoxygenase) of 0.063 µM and an IC50 [2] of 1.89 µM.
For `N#C/C(=C\c1ccc(O)c(O)c1)C(=O)OCCc1ccccc1`, the IC50 [1] was 0.43 µM, the IC50 (12-lipoxygenase) was 0.051 µM and the IC50 [2] was 0.16 µM.
Molecule `COc1ccccc1CCOC(=O)/C(C#N)=C/c1ccc(O)c(O)c1` has an IC50 [1] of 1.62 µM, an IC50 (12-lipoxygenase) of 0.064 µM and an IC50 [2] of 0.14 µM.
In the case of `CCOC(=O)/C(C#N)=C/c1ccc(O)c(O)c1`, the IC50 [1] is reported as 0.33 µM, the IC50 (12-lipoxygenase) is reported as 0.033 µM and the IC50 [2] is reported as > 10 µM.
`N#C/C(=C\c1ccc(O)c(O)c1)C(=O)OCCCCc1ccccc1` showed an IC50 [1] of 3.59 µM, an IC50 (12-lipoxygenase) of 0.47 µM and an IC50 [2] of 0.22 µM.
`O=c1cc(-c2ccccc2)oc2cc(O)c(O)c(O)c12` [BAICALEIN] showed an IC50 [1] of 0.26 µM and an IC50 (12-lipoxygenase) of 0.015 µM.
